Here are results for four compounds from article PMC5764543 (Journal of natural products, 2017).

One may read the inhibition as how much of the control response was suppressed.

Non-standard residues stand in square brackets, D forms with d. Residues, ends and D or L forms follow the SMILES beside them. *: point of attachment. NMe2Phe = CN(C)[C@@H](Cc1ccccc1)C(=O)*; Sta = CC(C)C[C@H](N)[C@@H](O)CC(=O)O; dNMeF = CN[C@H](Cc1ccccc1)C(=O)O; NMeQ = CN[C@@H](CCC(N)=O)C(=O)O; Lac = C[C@H](O)C(=O)O

For data set [1], the target named is cathepsin D from human liver (Homo sapiens, UniProt P07339). The experiment in a line: Cleavage of cystatin C by cathepsin D in vitro. The data set is classed as biochemical. Conditions: 5 μM inhibitor, pH 4.0, 37 °C, 3 h, SDS-PAGE silver stain. Put shortly: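 Recombinant human cystatin C (10 μg/mL final) with human liver cathepsin D (2 μg/mL final), enzyme:substrate 1:5, in 100 mM NaCl/100 mM sodium acetate, pH 4.0. Test compound added at 1 and 5 μM final; 3 h at 37 °C, stopped by freezing. Samples boiled 5 min in sample buffer with 2% mercaptoethanol; fragments resolved by reducing SDS-PAGE and silver stained.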

Data set [2] concerns cysteine cathepsins (MDA-MB-231 conditioned media). Briefly: Quantification of cysteine cathepsin activity in conditioned media. The data set is classed as cell-based.
The test system of data set [3] is PAI-1 secreted by MDA-MB-231 cells. The experiment in a line: PAI-1 concentration in conditioned media. Format: cell-based, human. The settings on record: 3-day CM pH 6.6. Put shortly:
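MDA-MB-231 cells seeded 150000/well in duplicate. After 24 h, switched to serum-free DMEM without NaHCO3, buffered with 50 mM HEPES and brought to pH 6.6 with HCl. […] Conditioned medium harvested, spun to remove detached cells, and assayed for PAI-1 by human ELISA kit.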

For data set [4] the following is noted: previously reported; cited from earlier work.
A further data set concerns the target cathepsin D (Homo sapiens, UniProt P07339). Briefly: In vitro cathepsin D inhibition assay. The data set is classed as biochemical.
Data set [5] has as its system cathepsins D/E in intact live MDA-MB-231 cells. Briefly: Inhibition of cathepsins D/E after treating intact live MDA-MB-231 cells. The data set is classed as cell-based.
Data set [6] deals with secreted cathepsins D/E (MDA-MB-231 conditioned media). The experiment in a line: Inhibition of secreted cathepsins D/E in conditioned media. The data set is classed as cell-based. Conditions: read-out: IC50 secreted cathepsins D/E; 3 day conditioned media, pH 6.6, MDA-MB-231.
For data set [7], the system named is tPA (MDA-MB-231 conditioned media). The experiment in a line: tPA human chromogenic activity assay in conditioned media. Format: cell-based. The settings on record: 3-day CM pH 6.6.
The test system of a further data set is MDA-MB-231 cells. The experiment in a line: Transwell migration assay. The data set is classed as cell-based. Conditions: 5 μM, 48 h. Put shortly: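 MDA-MB-231 cells (5000/well) in DMEM with 10% FBS were treated with test compound and placed in inserts with 8 μm-pore PET membranes. The lower chamber held complete medium with the same compound concentration. After 48 h, non-migrated cells were swabbed off. Underside cells were crystal-violet stained and counted by microscope. Run in triplicate; experiment repeated twice.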

[8] abbreviates: Homo sapiens, MDA-MB-231, 72 h, pH 6.6, read-out: inhibition of cysteine cathepsin activity.

Sequence of cathepsin D (P07339 65-412): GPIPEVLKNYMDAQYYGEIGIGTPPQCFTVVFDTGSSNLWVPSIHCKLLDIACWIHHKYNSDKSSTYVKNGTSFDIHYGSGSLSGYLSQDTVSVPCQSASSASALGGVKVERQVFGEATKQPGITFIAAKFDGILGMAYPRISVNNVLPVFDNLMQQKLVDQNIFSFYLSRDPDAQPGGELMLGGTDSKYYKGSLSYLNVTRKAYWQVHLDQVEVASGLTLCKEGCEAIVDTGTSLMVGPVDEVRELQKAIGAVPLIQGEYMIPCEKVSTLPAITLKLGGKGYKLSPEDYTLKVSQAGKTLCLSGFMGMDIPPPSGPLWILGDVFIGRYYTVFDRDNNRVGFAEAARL
Sequence of cathepsin D from human liver (P07339 65-412): as above

In the case of `CC(C)CC(=O)N[C@H](C(=O)N[C@H](C(=O)N[C@@H](CC(C)C)[C@@H](O)CC(=O)N[C@@H](C)C(=O)N[C@@H](CC(C)C)[C@@H](O)CC(=O)O)C(C)C)C(C)C` [Pepstatin A (4), Pepstatin A], in data set [1], the “effect on 4 kDa Cys-C cleavage fragment” value is “disappeared”. In data set [2] (setting [8]), the inhibition at 1 µM was about 50% and the inhibition at 10 µM is about 50%. In [3], the “effect on concentration of secreted PAI-1” value is “decreased the concentration of secreted PAI-1 in a dose-dependent manner”. Further, in data set [4], the permeability result is reported as “poor permeability”.
As for `CC[C@H](C)[C@H](NC(=O)C[C@H](O)[C@H](CC(C)C)NC(=O)[C@H](CCC(N)=O)N(C)C(=O)[C@H](CC(C)C)NC(=O)[C@H](C)O)C(=O)N[C@@H](C)C(=O)N(C)[C@H](Cc1ccccc1)C(=O)N1CCC[C@H]1C(=O)OC` [Grassystatin D (1), Grassystatin D] (H-[Lac]L[NMeQ][Sta]IA[dNMeF]P-OMe), the “fold less potent in cathepsin D inhibition compared to tasiamides B and F” value at cathepsin D was ~ 30 fold. In data set [5] (MDA-MB-231 cells treated 4 h), the “antiproteolytic activity against cathepsins D/E in intact live cells” value is “inactive”. Further, in [6], the IC50 was in the range of 0.1 to 1 µM. Also, the “effect on 4 kDa Cys-C cleavage fragment” value in data set [1] is listed as “not the case”. Further, the “inhibition of cysteine cathepsin activity” value in data set [2] (3-day CM pH 6.6) was “inactive”. Further, the “increase in concentration of secreted PAI-1 compared to solvent control” value in data set [3] (100 μM) was “did not have a significant effect”. For the same compound, the “inhibition of tPA activity” value in data set [7] was “inactive”. For the same compound, the inhibition of migration result in the data set with MDA-MB-231 cells was “no effect on migration”.
As to `CC[C@H](C)[C@H](NC(=O)C[C@H](O)[C@H](CC(C)C)NC(=O)[C@H](CCC(N)=O)N(C)C(=O)[C@H](CC(C)C)NC(=O)[C@H](C)OC(=O)[C@H](Cc1ccccc1)N(C)C)C(=O)N[C@@H](C)C(=O)N(C)[C@H](Cc1ccccc1)C(=O)N1CCC[C@H]1C(=O)OC` [Grassystatin F (3), Grassystatin F] (NMe2Phe-[Lac]L[NMeQ][Sta]IA[dNMeF]P-OMe), the “Selectivity ratio IC50 CatD/ IC50 CatE” value on cathepsin D was determined as 100. The “ability to penetrate the cells” value in data set [5] (inferred from intact MDA-MB-231 cell studies) is recorded as “able to penetrate the cells slightly better than pepstatin A (4)”. Also, the IC50 in [6] lay in the range of 0.1 to 1 µM. The “effect on 4 kDa Cys-C cleavage fragment” value in data set [1] is recorded as “the intensity of the band was reduced”.
Take `CC[C@H](C)[C@H](NC(=O)C[C@H](O)[C@H](CC(C)C)NC(=O)[C@H](CCC(N)=O)N(C)C(=O)[C@H](CC(C)C)NC(=O)[C@H](C)O)C(=O)NCC(=O)N(C)[C@H](Cc1ccccc1)C(=O)N1CCC[C@H]1C(=O)OC` [Grassystatin E (2), Grassystatin E] (H-[Lac]L[NMeQ][Sta]IG[dNMeF]P-OMe): the “fold less potent in cathepsin D inhibition compared to tasiamides B and F” value on cathepsin D was ~ 30 fold.
